S100A4 MyoIIA = inhibitors of human S100A4 binding to myosin IIA peptide; P26447; S100A4/TAMRA-MyoIIA peptide fluorescence polarization; inhibition, % at 10.7 µM; actives 0.14% (n = 360,000);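 active = mean inhibition of at least 70% across replicates, with every replicate also reaching that level; inconclusive = mean inhibition reaches 70% but some replicates fall short; inactive = mean inhibition below 70%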
Target sequence (P26447 whole entry, looked up): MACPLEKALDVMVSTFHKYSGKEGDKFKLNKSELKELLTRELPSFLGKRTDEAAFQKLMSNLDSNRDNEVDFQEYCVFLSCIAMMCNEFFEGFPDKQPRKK
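System – human S100A4 monomer protein, biochemical binding assay · Buffer or medium – Calcium-containing HEPES buffer, pH 7.2 · Timing – 5 min between mix addition and reading · Also added – TAMRA-labelled myosin IIA heavy-chain peptide probe, 5 nM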
Xi reactivation = reactivates the inactive X chromosome in mouse fibroblasts; AID 743238; actives 0.055% (n = 360,000); activation, % at 7.58 µM; XiGFP mouse fibroblasts, % GFP-positive cells imaging, 3 d; cells co-treated with 5-aza-dC sensitizer; scaled so ellipticine positive control = 100%;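 active = mean normalized replicate activation at least 10% and every replicate at or above 10%; inconclusive = only one of the two criteria met; inactive = mean below 10% and not all replicates reach 10%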;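 note: 0% = median of on-plate neutral control wells and 100% = ellipticine 6 µM median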
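System: XiGFP fibroblasts, SV40-immortalized. Medium: DMEM plus 5-aza-dC sensitizer. Doses: single point. Timing: 3 d treatment, 15 min room-temperature fixation. Control set: ellipticine 6 µM.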
E-sel inducer = induces E-selectin expression in human endothelial cells; P16581; HUVEC E-selectin immunofluorescence imaging; normalized: neutral wells 0, TNF-alpha wells 100; activation, % at 7.58 µM; actives 0.37% (n = 260,000); AID 686992;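 active = mean E-selectin-positive cell signal at least 10% of the positive control, reached in at least 60% of replicates, without over 20% cell loss; inconclusive = no rule given, readout overlaps actives, possibly toxicity-flagged; inactive = the rest, including those meeting only one limit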
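Test system: HUVEC | Signal: Immunofluorescence imaging | Read-out: Percent E-selectin-positive cells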
DENV2 CPE = protects cells from dengue virus 2 cytopathic effect; DENV2-infected cells, cytopathic effect rescue, plate reader; CPE inhibition, % at 9.99 µM; actives 1.7% (n = 350,000); AID 651640; in the data active = CPE inhibition above about 20%, passing the limit was not always enough; inconclusive = no clear call, values can overlap the other calls; tested in BHK-21 cells;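 note: 0% = median of neutral control wells and 100% = median of positive control wells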
An asterisk follows results filed as active; u = inconclusive; x = no result given; ! = repeats disagree. This is a sample that favours compounds with a hit; in the whole collection about 2% have one here.

SMILES	S100A4 MyoIIA	Xi reactivation	E-sel inducer	DENV2 CPE
O=C(CN1CCCCCC1)Nc1ccccc1Oc1ccccc1	7	0	7	7
CCOC(=O)c1cc(NC(=O)Cc2ccc(S(=O)(=O)N3CCOCC3)s2)cc(C(=O)OCC)c1	-20	0	x	6
CCC(=O)Nc1ccc2c(c1)C(=O)N(C)C[C@H](OC)[C@H](C)CN[C@H](C)CO2	-5	0	2	-7
COc1cccc(-c2cccc(-c3nc(C(=O)Nc4ccc(-c5ccccc5)cc4)cc4c3[C@@H](CCO)N(S(=O)C(C)(C)C)C4)c2)c1 (stereo partly drawn)	-15	0	36*	u
C[C@@H]1CCCCO[C@@H](CN(C)C(=O)Nc2ccccc2)[C@H](C)CN([C@@H](C)CO)C(=O)c2cc(NC(=O)Nc3ccc(C(F)(F)F)cc3)ccc2O1	x	0	x	x
CC(C)C#Cc1ccc([C@H]2[C@@H](C#N)N(C(=O)c3cccc(F)c3)[C@H]2CO)cc1	-10	0	0	3
CCOC(=O)C1CCN(C(=O)COC(=O)c2ccc([N+](=O)[O-])o2)CC1	7	0	x	76*
Cc1cnc2nc(-c3ccccc3)ccc2c1	-1	0	0	-14
O=C(Nc1cccc(F)c1)N1[C@@H]2CNC[C@H]1C2c1ccc(-c2cccc(F)c2)cc1 (stereo partly drawn)	-21	0	0	0
CN1C(=O)c2cc(NC(=O)C3CC3)ccc2OC[C@H]2O[C@@H](CC(=O)NCc3cccc(F)c3)CC[C@H]21	x	0	0	2
CC1CC(C)CN(C(=O)COC(=O)c2nccnc2N)C1 (stereo not drawn)	-4	0	0	45*
N#C[C@@H]1[C@H](c2ccc(-c3ccccc3F)cc2)[C@H](CO)N1C(=O)C1CC1	1	0	0	87*
C[C@@H]1CN([C@H](C)CO)C(=O)c2cccc(NC(=O)CCCCCC(=O)Nc3ccccc3N)c2O[C@@H]1CN(C)S(=O)(=O)c1cn(C)cn1	-6	-1	391*	-7
C[C@H](NC(=O)[C@H]1N[C@H]2c3ccc(-c4cccnc4)c(=O)n3C[C@H]2[C@@H]1CO)c1ccccc1	40	0	0	117*
C[C@@H]1CN([C@H](C)CO)C(=O)Cc2cc(NC(=O)Cn3cnnn3)ccc2O[C@H]1CN(C)C(=O)Nc1ccc2c(c1)OCO2	5	0	1	4
COc1ccc(S(=O)(=O)Nc2ccc3c(c2)C(=O)N([C@@H](C)CO)C[C@@H](C)[C@H](CN(C)C(=O)Nc2ccccc2)OCCCC[C@@H](C)O3)cc1	103*	0	0	-2
O=C(C[C@H]1CC[C@H]2[C@@H](COC[C@H](O)CN2CC2CCOCC2)O1)N1CCOCC1	-4	0	0	-3
C[C@@H]1CN([C@H](C)CO)C(=O)c2cccc(NS(=O)(=O)c3ccc(Cl)cc3)c2O[C@H]1CN(C)C(=O)Nc1ccc2c(c1)OCO2	6	-1	9	-15
C[C@@H]1CN([C@@H](C)CO)C(=O)c2cccc(NC(=O)NC3CCCCC3)c2O[C@H]1CN(C)CC1CCCCC1	-5	-1	0	44*
COc1ccc(C2=CC(=O)CC(c3ccc(OC)cc3)C2)cc1 (stereo not drawn)	-14	0	0	5
COc1ccc(NC(=O)[C@@H]2CC=C[C@@H]3CCN(Cc4ccccc4)C(=O)[C@@H]32)cc1	2	0	0	25*
[O-][n+]1cccc2ncc3cscc3c21	-2	0	431*	x
CO[C@H]1CN(C)C(=O)c2ccc(NC(=O)c3cccc(F)c3)cc2OC[C@H](C)NC[C@@H]1C	2	1	0	2
C[C@@H]1CN([C@H](C)CO)C(=O)c2cc(NC(=O)NC3CCCCC3)ccc2O[C@@H]1CN(C)Cc1ccncc1	-3	0	0	30*
CCC(=O)N(C)C[C@H]1Oc2ncc(Br)cc2C(=O)N([C@@H](C)CO)C[C@H]1C	-1	0	90*	16
SMILES	S100A4 MyoIIA	Xi reactivation	E-sel inducer	DENV2 CPE
COc1ccc(NC(=O)Nc2ccc3c(c2)C(=O)N([C@H](C)CO)C[C@H](C)[C@@H](CN(C)C(=O)NC2CCCCC2)O3)cc1	-3	4	0	39*!
COc1ccc(S(=O)(=O)Nc2ccc3c(c2)C(=O)N([C@H](C)CO)C[C@H](C)[C@@H](CN(C)Cc2ccc(Cl)c(Cl)c2)OCCCC[C@H](C)O3)cc1	x	0	0	-23
Cc1ccc(S(=O)(=O)Nc2ccc3c(c2)C(=O)N([C@@H](C)CO)C[C@@H](C)[C@@H](CN(C)C(=O)Nc2ccc(C(F)(F)F)cc2)OCCCC[C@H](C)O3)cc1	-2	0	0	13
CCOC(=O)[C@]12CCC=C1N(Cc1cccc3ccccc13)C(=O)[C@H](CC(=O)N1CCCC1)C2	0	0	x	37*
CC(=O)N[C@H]1C[C@@H]2O[C@H](CO)CC[C@@H]2O[C@@H]1CCc1ccc(C#CCc2ccccc2)cc1	1	x	x	0
C[C@H]1CN([C@@H](C)CO)C(=O)c2c(c3ccccc3n2C)-c2ccccc2CO[C@@H]1CN(C)Cc1cccc(O)c1	16	0	0	5
C[C@@H]1CN([C@@H](C)CO)C(=O)Cc2cc(NC(=O)C3CC3)ccc2O[C@H]1CN(C)S(=O)(=O)c1ccc(Cl)cc1	-5	0	0	70*
Cc1ccc(NC(=S)NCC23C=CC(O2)C2C(=O)N(c4ccc(C)cc4)C(=O)C23)cc1 (stereo not drawn)	1	0	0	49*
CCn1nc(NS(=O)(=O)c2ccc(C)cc2)c2cc3ccccc3nc21	1	0	x	10
CCc1nc2ccc(C(=O)N(CC)CCN(C)C)cn2c1N(C)C(=O)c1cccc(OC)c1	0	0	0	26*
CCOC(=O)C1=CCC(c2ccc([N+](=O)[O-])cc2)N(S(=O)(=O)c2ccc(C)cc2)C1 (stereo not drawn)	-4	0	-1	6
C[C@H]1CN([C@@H](C)CO)C(=O)c2cccc(NS(=O)(=O)c3ccccc3)c2O[C@@H]1CN(C)Cc1ccc(Cl)c(Cl)c1	4	0	x	85*
CN(CC(=O)O)S(=O)(=O)c1ccc2[nH]c(=O)c(=O)[nH]c2c1	14	0	0	-1
O=C(CN1c2cccc3cccc(c23)S1(=O)=O)Nc1ccccc1Br	-3	0	x	1
COc1ccc(NC2CCCN(C(=O)c3csc(C(C)C)n3)C2)cc1OC (stereo not drawn)	11	0	79*	-1
COC(=O)COc1ccc2c(c1)O/C(=C\c1cccc([N+](=O)[O-])c1)C2=O	4	0	0	-6
C[C@@H]1CN([C@@H](C)CO)C(=O)c2cccc(NC(=O)C3CCOCC3)c2O[C@@H]1CN(C)Cc1ccncc1	-3	-1	228*	3
O=C(Nc1ccc(F)cc1)N1C[C@H]2[C@@H](c3ccccc31)[C@@H](CO)N2Cc1ccccc1Cl	-6	0	0	30*
O=C(N[C@H]1CC[C@H](CCNC(=O)C2CCCCC2)O[C@@H]1CO)c1ccncc1	15	0	0	28*
C[C@H](CO)N1C[C@H](C)[C@H](CN(C)CC2CCOCC2)Oc2cc(C#CC3CC3)ccc2S1(=O)=O	-10	0	0	22*
COc1ccc(C(=O)NC(=S)Nc2ccc(CN3CCCCC3)cc2)cc1Cl	-2	0	0	2
Cc1ccc(CN2CCN(C(=O)c3cccc4ccccc34)CC2)cc1	0	0	0	-2

Screens as filed in PubChem BioAssay.
